Inconclusive results are not listed.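 The calls were made as follows, unless noted: active = RAM network inhibition above 8.4% in each of two replicates, 3 SD over the compound average; inconclusive = above 8.4% inhibition in only one replicate; inactive = 8.4% inhibition or less in each replicate.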
Legend:
[1] = OD615 S. cerevisiae growth inhibition, permissive medium, pilot counter-assay, permissive growth control for S. cerevisiae lifespan shortening project (AID 705;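 active = growth inhibition above 25% in both replicates, a cutoff set 3 SD above the mean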); conditions: OD615, 24 h, at 10 µM, hits give high values
How it was run: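 Material: engineered DeaD yeast; Compound: one dose 10 µM, DMSO 0.25% final; Detection: absorbance (optical density) at 615 nm; Buffer or medium: permissive raffinose/galactose medium; Timing: 24 h exposure, 30 °C.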

[2] = Restrictive medium S. cerevisiae growth inhibition, OD615, pilot screen of yeast lifespan reduction project, restrictive growth control (AID 706;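 active = growth inhibition above a set limit, 3 SD over mean compound inhibition, in both replicates, cut at about 43% in these data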;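 also: modified DeaD lifespan yeast strain shifted to restrictive glucose medium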); conditions: OD615, 48 h, at 10 µM, hits give high values
How it was run: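 Buffer or medium: restrictive glucose medium (CSMM-D); test system: modified S. cerevisiae; doses: single dose of 10 µM compound final, 0.25% DMSO; schedule: 48 h compound exposure at 30 °C; detection: absorbance (optical density) measured at 615 nm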

[3] = viability gain of MRP-1-high H69AR cells under doxorubicin, pilot screen, MRP-1 activator project, CellTiter-Glo, duplicate (AID 807;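 active = viability increase at or above a cutoff of the median across tested compounds plus 3 SD, cut at about 8.5% in these data, passing the limit was not always enough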;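 also: compound pretreatment 18-22 h then 72 h combined with doxorubicin; 0% = doxorubicin alone and 100% = vehicle without doxorubicin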); conditions: H69AR viability with doxorubicin, CellTiter-Glo luminescence; at 10 µM; hits give high values
[4] = growth suppression of beta-catenin knockout HCT116, pilot screen, human colon tumor cells (AID 823;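 active = cell viability at or below a set limit in both duplicate runs, the limit being the all-compound median minus 4 SD, cut at about 23% in these data, passing the limit was not always enough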;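 also: 0% = wells killed by 20 µM Hyamine and 100% = untreated DMSO cell wells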); conditions: CellTiter-Glo, 60 h, at 10 µM, hits give low values
[5] = growth suppression of PTEN-deleted HCT116, pilot screen, cell-based, HCT116 clonal line, CellTiter-Glo (AID 824;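 active = viability at or below 27.92% in each of two runs, the all-compound median minus 4 SD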;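 also: 0% = 20 µM Hyamine control and 100% = vehicle cell control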); conditions: 60 h, at 10 µM, hits give low values
[6] = inhibitors of the yeast RAM network, pilot screen, dse1pr::URA3 reporter, 5-FOA selection (AID 869;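 active = inhibition over a set limit, the all-compound mean plus 3 SD, in both replicate runs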;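 also: 0% = DMSO wells with no growth and 100% = 10 µM 1-NA-PP1 with full growth; RAM network block rescues cells from 5-FOA so hits raise OD615 growth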); conditions: S. cerevisiae dse1pr::URA3 5-FOA growth, OD615, 2 d; at 10 µM; hits give high values; strain carries analog-sensitive mutant Cbk1 kinase
[7] = RAM signaling pathway blockade in yeast – S. cerevisiae, Pdr1DBD-CYC8 efflux-inhibited sensitized strain, primary screen (AID 1298);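 also: 0% = DMSO untreated cells without growth and 100% = 10 µM 1-NA-PP1 full growth; higher means more yeast growth rescued from 5-FOA killing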; conditions: S. cerevisiae cbk1-as DSE1-URA3 strain, 5-FOA growth OD615, 2 d; at 50 µM; hits give high values

Cc1ccnc(SCCn2c(N3CCN(c4ccccc4)CC3)nc3c2c(=O)[nH]c(=O)n3C)n1
inactive: growth inhibition [1] -8.81% | growth inhibition [2] 5.83% | viability increase [3] -3.59% | viability [4] 89.4% | viability [5] 76.8% | inhibition [6] 2.09% | RAM network inhibition [7] 4.01%

C=CCN1C(=O)C2C(C(=O)NC)C3(C)C=CC2(O3)C1C(=O)NCc1ccc(OC)cc1 (stereo not drawn)
inactive: growth inhibition [1] -5.37% | growth inhibition [2] 3.69% | viability increase [3] 1.33% | viability [4] 103% | viability [5] 99.9% | inhibition [6] 0.89% | RAM network inhibition [7] 0.49%

CCOc1ccc(NC(=O)N2CCC(n3c(=O)[nH]c4ccccc43)CC2)cc1
inactive: growth inhibition [1] -13.3% | growth inhibition [2] -22% | viability increase [3] 6.11% | viability [4] 83.2% | viability [5] 84.2% | inhibition [6] 1.9% | RAM network inhibition [7] 2.37%

N#Cc1nc(COc2ccc(Br)cc2)oc1N1CCCCCC1
inactive: growth inhibition [1] -13.1% | growth inhibition [2] 3.57% | viability increase [3] 4.39% | viability [4] 62.4% | viability [5] 67.5% | inhibition [6] 2.33% | RAM network inhibition [7] 7.31%

O=C1c2ccccc2C(=O)N1CCC(=O)N1CCCc2ccccc21
inactive: growth inhibition [1] -19.9% | growth inhibition [2] -13.7% | viability increase [3] -0.26% | viability [4] 93.8% | viability [5] 96.8% | inhibition [6] 2.32% | RAM network inhibition [7] 7.36%

O=C(Cn1cc2c(n1)CCCC2)NCc1cccs1
inactive: growth inhibition [1] -4.03% | growth inhibition [2] -3.48% | viability increase [3] -0.37% | viability [4] 105% | viability [5] 93% | inhibition [6] 1.2% | RAM network inhibition [7] 0.81%

O=C(NCCN1C(=O)C2C3C=CC(C3)C2C1=O)Nc1ccc(Br)cc1 (stereo not drawn)
inactive: growth inhibition [1] -9% | growth inhibition [2] 9.2% | viability increase [3] -1.13% | viability [4] 103% | viability [5] 88.3% | inhibition [6] 0.81% | RAM network inhibition [7] 0.1%

O=C(COC(=O)C1(c2ccccc2F)CCCC1)N1CCN(C(=O)c2ccco2)CC1
inactive: growth inhibition [1] -13.4% | growth inhibition [2] -13.8% | viability increase [3] -2.48% | viability [4] 87.3% | viability [5] 95.4% | inhibition [6] 0.995% | RAM network inhibition [7] 1.19%

Cc1ccc(C)c(NC(=O)CS(=O)(=O)c2c[nH]c3ccccc23)c1
inactive: growth inhibition [1] -9.01% | growth inhibition [2] -31.9% | viability increase [3] -2.95% | viability [4] 96.5% | viability [5] 93.5% | inhibition [6] 2.13% | RAM network inhibition [7] -0.27%

CCP(=O)(c1ccccc1)C(C)(C)O (stereo not drawn)
inactive: growth inhibition [1] 6.37% | growth inhibition [2] -8.84% | viability increase [3] -2.44% | viability [4] 104% | viability [5] 93.9% | inhibition [6] 1.48% | RAM network inhibition [7] -0.68%

CCOC(=O)CNC(=O)CSc1nc2sc(C)c(C)c2c(=O)n1C
inactive: growth inhibition [1] -0.13% | growth inhibition [2] 34.3% | viability increase [3] -3.44% | viability [4] 98.4% | viability [5] 97.6% | inhibition [6] 3.61% | RAM network inhibition [7] 5.94%

CCSCCOC(=O)C1=C(C)N(C)C(=O)NC1c1cc(OC)ccc1OC (stereo not drawn)
inactive: growth inhibition [1] 0.26% | growth inhibition [2] -2.77% | viability increase [3] 1.05% | viability [4] 94.2% | viability [5] 93.8% | inhibition [6] 0.645% | RAM network inhibition [7] 2.69%

COc1cccc(C(=O)NCCn2ccc3ccccc32)c1
inactive: growth inhibition [1] -0.9% | growth inhibition [2] -3.15% | viability increase [3] -1.6% | viability [4] 95.3% | viability [5] 90.6% | inhibition [6] 0.825% | RAM network inhibition [7] 2.48%

O=C(c1csc2c1CCCC2)N1CCCCC1
inactive: growth inhibition [1] 12.4% | growth inhibition [2] 8.33% | viability increase [3] -1.17% | viability [4] 99.2% | viability [5] 102% | inhibition [6] -0.145% | RAM network inhibition [7] 1.12%

NC(=O)c1ccsc1NC(=O)C1CCCCC1
inactive: growth inhibition [1] -3.66% | growth inhibition [2] -5.7% | viability increase [3] -0.9% | viability [4] 102% | viability [5] 101% | inhibition [6] 0.965% | RAM network inhibition [7] 0.22%

CCCN1C(=O)c2cc(C(=O)Nc3ccccc3CC)ccc2C1O (stereo not drawn)
inactive: growth inhibition [1] -6.36% | growth inhibition [2] -1.31% | viability increase [3] -0.05% | viability [4] 101% | viability [5] 108% | inhibition [6] 0.77% | RAM network inhibition [7] 3.59%

CN(C)CCCN1C(=O)c2oc3ccc(F)cc3c(=O)c2C1c1cccnc1 (stereo not drawn)
inactive: growth inhibition [1] 4.42% | growth inhibition [2] 7.96% | viability increase [3] -1.1% | viability [4] 107% | viability [5] 98.7% | inhibition [6] 2.9% | RAM network inhibition [7] 2.14%

O=C(O)c1cc(Cl)c(Cl)cc1C(=O)N1CCOCC1
inactive: growth inhibition [1] -26.1% | growth inhibition [2] -13.7% | viability increase [3] -0.17% | viability [4] 94% | viability [5] 89.5% | inhibition [6] 1.38% | RAM network inhibition [7] 1.67%

O=C(O)c1ccc(-n2nnnc2SCc2ccccc2F)cc1
inactive: growth inhibition [1] -13.7% | growth inhibition [2] 6.63% | viability increase [3] 1.71% | viability [4] 105% | viability [5] 102% | inhibition [6] 2.46% | RAM network inhibition [7] 9.03%

Cc1ccccc1CNc1nc(N)n(-c2ccccc2)n1
inactive: growth inhibition [1] -0.29% | growth inhibition [2] 2.71% | viability increase [3] -1.74% | viability [4] 104% | viability [5] 98.1% | inhibition [6] 0.48% | RAM network inhibition [7] 4.87%

CCCCS(=O)CC(CS(=O)CCCC)OC(=O)c1ccccc1 (stereo not drawn)
inactive: growth inhibition [1] 4.33% | growth inhibition [2] 5.83% | viability increase [3] -1.89% | viability [4] 102% | viability [5] 96.1% | inhibition [6] 0.405% | RAM network inhibition [7] 2.4%

CC(C)(C)NC(=O)C1CCCN(S(=O)(=O)c2cccc3cccnc23)C1 (stereo not drawn)
inactive: growth inhibition [1] -5.03% | growth inhibition [2] 3.88% | viability increase [3] -2.62% | viability [4] 103% | viability [5] 96.1% | inhibition [6] 1.6% | RAM network inhibition [7] 0.52%

O=C(CSc1n[nH]c(-c2ccccc2)n1)c1ccccc1
inactive: growth inhibition [1] -0.485% | growth inhibition [2] 16.9% | viability increase [3] -0.56% | viability [4] 95.8% | viability [5] 95.5% | inhibition [6] 1.01% | RAM network inhibition [7] 2.45%

Cn1nc(-c2ccc(Cl)cc2)c2cc(C(=O)N3CCN(C(=O)c4ccco4)CC3)sc21
inactive: growth inhibition [1] 5.26% | growth inhibition [2] 15.6% | viability increase [3] -6.46% | viability [4] 66.6% | viability [5] 66.2% | inhibition [6] 0.755% | RAM network inhibition [7] 4.92%
